Experimental data as given in ChEMBL document CHEMBL4145455, “Design, synthesis and evaluation of novel phenyl propionamide derivatives as non-nucleoside hepatitis B virus inhibitors” (Eur J Med Chem, 2018).

Experiments:
Hepatitis B virus [1] = experiment: Antiviral activity against HBV infected in human […] cells assessed as inhibition of viral DNA replication at 100 uM after 72 hrs by RT-PCR method relative to control; format: functional
Procedure, shortened: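 HepG2 cells (2×10^5/well) transfected overnight-plated, 24 h with plasmid carrying wild-type or rtL180M+rtM204V+rtT184L resistant HBV; after PBS wash, fresh medium with lamivudine 100 μM, entecavir 10 μM, or test compounds 1 μM (one at 10 μM) for 72 h; replicative intermediate HBV DNA measured by real-time PCR.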

Hepatitis B virus [2] = experiment: Antiviral activity against lamivudine/entecavir resistant HBV harboring reverse transcriptase L180M/M204V/T184L mutant infected in human HepG2 cells assessed as inhibition of viral DNA replication at 100 uM after 72 hrs by RT-PCR method relative to control; settings: HepG2, 72 h
[3] = Cytotoxicity against human HepG2(2.2.15) cells assessed as reduction in cell viability after 72 hrs by MTT assay; format: cell-based
Procedure, shortened: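 Confluent HepG2 2.2.15 cells exposed to graded compound concentrations for 72 h alongside untreated controls on each plate; viability by MTT uptake, absorbance 490 nm relative to untreated cells; CC50 = concentration killing 50% of cells. Three replicates.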

Hepatitis B virus [4] = experiment: Antiviral activity against HBV infected in human HepG2(2.2.15) cells assessed as inhibition of intracellular viral pregenomic RNA expression at 1 uM after 6 days by TRIzol reagent based RT-PCR method relative to control; format: functional; settings: HepG2 2.2.15, 144 h
Procedure, shortened: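 HepG2 2.2.15 cells at 6×10^5 per well treated 6 days at 1 μM; total cellular RNA extracted and intracellular HBV pgRNA quantified by real-time PCR.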

[5] = Selectivity index, ratio of CC50 for human HepG2(2.2.15) cells to IC50 for antiviral activity against lamivudine/entecavir resistant HBV harboring reverse transcriptase L180M/M204V/T184L mutant infected in human HepG2(2.2.15) cells; format: toxicity, cell-based; settings: read-out: Ratio CC50/IC50
Procedure, shortened: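 SI = CC50/IC50. CC50 comes from HepG2 2.2.15 cells grown to confluence and treated for 72 h, with MTT absorbance at 490 nm relative to untreated cells, in triplicate. IC50 comes from mutant-plasmid-transfected HepG2 cells treated for 72 h, with HBV DNA measured by real-time PCR.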

Hepatitis B virus [6] = experiment: Antiviral activity against HBV infected in human HepG2(2.2.15) cells assessed as inhibition of viral DNA replication at 20 uM after 6 days by RT-PCR method relative to control; format: functional; settings: HepG2 2.2.15, 144 h
Procedure, shortened: (§1)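 HepG2 2.2.15 cells (stable HBV genome; DMEM, 10% FBS, G418 0.38 mg/mL) seeded 2×10^5/well, recovered 24 h, then compound in assay medium (single 20 or 4 μM, or dose series for IC50), medium changed every 2 days; after 6 days HBV DNA extracted and quantified by real-time PCR. Mean ± SD, ≥3 independent experiments in duplicate.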

[7] = Selectivity index, ratio of CC50 for human HepG2(2.2.15) cells to IC50 for antiviral activity against HBV infected in human HepG2(2.2.15) cells assessed as inhibition of viral DNA replication; format: toxicity, cell-based; settings: read-out: Ratio CC50/IC50
Procedure, shortened: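 SI calculated as CC50 (72 h MTT, HepG2 2.2.15) divided by IC50 for inhibition of HBV DNA replication measured by real-time PCR.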

Hepatitis B virus [8] = experiment: Antiviral activity against HBV infected in human HepG2(2.2.15) cells assessed as inhibition of viral DNA replication after 6 days by RT-PCR method; format: functional, organism-based; settings: HepG2 2.2.15, 144 h; procedure, shortened: as §1
Hepatitis B virus [9] = experiment: Antiviral activity against lamivudine/entecavir resistant HBV harboring reverse transcriptase L180M/M204V/T184L mutant infected in human […] after 72 hrs by RT-PCR method; format: functional, organism-based
Procedure, shortened: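 HepG2 cells (2×10^5 per well) were plated, incubated overnight, then transiently transfected for 24 h with a plasmid carrying the full HBV genome with rtL180M + rtM204V + rtT184L. Medium was discarded, cells washed with PBS, then treated across a dose range in fresh medium for 72 h. Intracellular HBV DNA replicative intermediate was quantified by real-time PCR. IC50 is 50% inhibition of DNA replication.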

With `Nc1ccn([C@@H]2CS[C@H](CO)O2)c(=O)n1` [LAMIVUDINE] as the molecule, how does the inhibition at 100 µM (Hepatitis B virus [1]) read?
The inhibition at 100 µM was 94.3%.

What about the inhibition at 100 µM (Hepatitis B virus [2]) of the same molecule?
The inhibition at 100 µM was 19.4%.

What about the CC50 at 72 h [3] of the same molecule?
Its CC50 at 72 h is over 100 µM.

What about the inhibition at 1 µM (Hepatitis B virus [4]) of the same molecule?
Its inhibition at 1 µM is 0.81%.

What about the selectivity ratio [5] of the same molecule?
The selectivity ratio was under 1.

And the inhibition at 20 µM (Hepatitis B virus [6])?
The inhibition at 20 µM was 92.7%.

What about the selectivity ratio [7] of the same molecule?
The selectivity ratio was over 1000.

And the IC50 (Hepatitis B virus [8])?
The IC50 was under 0.1 µM.

And the IC50 (Hepatitis B virus [9])?
Its IC50 is over 100 µM.
